Series [1] concerns Leishmania donovani. Nature of the series: Antileishmanial activity against Leishmania donovani amastigotes infected in mouse J774A.1 cells after 72 hrs by luciferase reporter gene based luminometric analysis. As to conditions: J774.A1, 72 h. Format: functional, organism-based. The procedure, abridged: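 J-774A.1 macrophages seeded at 4 × 10⁴/well in RPMI-1640 + 10% FCS, 37 °C, CO₂. After 24 h, infected with stationary-phase luciferase-expressing promastigotes (4 × 10⁵/well). Medium replaced with compound, seven-point twofold dilutions from 40 µM, for 72 h. Steady Glo added, luminescence read as RLU. IC50 by nonlinear regression with four-parameter Hill fit.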
Background: Reporter assays use an easily measured gene product as a stand-in for the process of interest.

Series [2] is described as follows: Cytotoxicity against human KB cells assessed as cell viability after 72 hrs by MTT assay. Format: cell-based. Summed up: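 Exponentially growing KB cells at 1 × 10⁵/well exposed 72 h at 37 °C in humidified CO₂/air to seven-point threefold dilutions from 400 µM; DMSO vehicle wells as control. MTT (5 mg/ml) added 2 h at 37 °C, supernatant removed, DMSO added, absorbance at 544 nm. CC50 is the concentration giving 50% viability reduction versus medium-only cells.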
(Tetrazolium dyes change colour on reduction, which living cells bring about.)

The nature of series [3]: Selectivity index, ratio of CC50 for human KB cells to IC50 for Leishmania donovani amastigotes infected in mouse J774A.1 cells. The class given is functional. The procedure, abridged: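 SI = CC50 (KB cells, MTT, 72 h) divided by IC50 against intracellular amastigotes in J-774A.1 macrophages (luciferase read-out, 72 h).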
The test system of series [4] is Leishmania donovani. Briefly: Antileishmanial activity against Leishmania donovani MHOM/IN/80/Dd8 amastigotes infected in golden hamster assessed as inhibition of parasite multiplication at 50 mg/kg, ip for 5 days measured on day 7 by Giemsa staining. Format: functional. The following applies: for inhibition in vivo at 50 mg/kg: MHOM/IN/80/Dd8, ip, route intraperitoneal. Summed up:
(§1)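 Golden hamsters (inbred, either sex, 40–45 g) infected intracardially with 1 × 10⁷ amastigotes each; infection establishes in 15–20 days. Animals randomized by biopsy parasite burden, 5–6 per sample. Dosing began 2 days after biopsy, five consecutive days. Post-treatment biopsy on day 7 after last dose, amastigotes counted by Giemsa staining. PI = 100 − [ANAT × 100/(INAT × TIUC)] versus untreated controls.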

The test system of series [5] is Leishmania donovani. Briefly: Antileishmanial activity against Leishmania donovani MHOM/IN/80/Dd8 amastigotes infected in golden hamster assessed as inhibition of parasite multiplication at 30 mg/kg, po for 5 days measured on day 7 by Giemsa staining. The class given is functional. The procedure, abridged: as §1

Activity calls are given as the source filed them. The rule behind the calls is not given here. A value given as a limit tells only on which side of the number the result lay.

Usually IC50 stands for the concentration that inhibits the measured activity by half. Read a low IC50 as greater potency in that assay. Broadly, the CC50 is the concentration at which the toxic effect on the cells reaches its halfway point. In general, inhibition in vivo refers to the percentage by which the read-out fell short of the control.

Regarding `CSC(=CC(=O)/C=C/c1cccc([N+](=O)[O-])c1)SC`, 5.12 µM corresponded to half-maximal inhibition in series [1] (IC50). Further, in series [2], the CC50 at 72 h turned out to be 9.83 µM. In addition, the “Ratio CC50/IC50” value in series [3] was 1.92. Further, in series [4], the inhibition in vivo at 50 mg/kg amounted to 82.8%.
In series [1], `CSC(=CC(=O)/C=C/c1ccc(-n2cnnc2)cc1)SC` came in with an IC50 above 20 µM. In addition, in series [4], the inhibition entry was “inactive”.
The corresponding values for `CSC(=CC(=O)/C=C/c1ccc([N+](=O)[O-])cc1)SC` are above 40 µM and “inactive”.
The corresponding values for `CSC(=CC(=O)/C=C/c1ccc(Cl)cc1)SC` are above 20 µM and “inactive”.
The like results for `CSC(=CC(=O)/C=C/c1ccccc1Cl)SC` were, in that order, above 40 µM and “inactive”.
The molecule `CSC(=CC(=O)/C=C/c1ccc(-n2ccnc2)cc1)SC` came in with an IC50 in series [1] above 40 µM. In addition, the inhibition result in series [4] was “inactive”.
Consider `COc1cc(/C=C/C(=O)C=C(SC)SC)ccc1OCc1ccccc1`, for which half-maximal inhibition in series [1] (IC50) was put at 3.56 µM. In addition, in series [2], the CC50 at 72 h turned out to be 204 µM. Besides, the “Ratio CC50/IC50” value in series [3] turned out to be 57.26. For the same molecule, the inhibition in vivo at 50 mg/kg in series [4] is 78%.
For the molecule `CCCCCCCCCCCCCCCCOP(=O)([O-])OCC[N+](C)(C)C` [MILTEFOSINE], the concentration for half-maximal inhibition (IC50) in series [1] was found to be 12.5 µM. Besides, the CC50 at 72 h in series [2] is 3.23 µM. Besides, the “Ratio CC50/IC50” value in series [3] turned out to be 0.26. Besides, in series [5], the inhibition in vivo at 30 mg/kg was determined as 95.3%.
The molecule `CSC(=CC(=O)/C=C/c1ccc(F)cc1)SC` showed an IC50 in series [1] above 40 µM. In addition, the inhibition result in series [4] is “inactive”.
